Measurements taken from ChEMBL document CHEMBL5579858, “Design, synthesis, and structure-activity relationship studies of 6,7-dihydro-5H-pyrrolo[1,2-b][1,2,4]triazole derivatives as necroptosis inhibitors” (RSC Med Chem, 2024).

Key:
[1] = Anti-necroptotic activity in human I2.1 cells assessed as inhibition of TNFalpha-induced necroptosis by measuring necroptosis recovery at 10 nM preincubated for 1 hr followed by TNFalpha addition and measured after 24 hrs by CCK-8 assay relative to control; format: functional; set-up: scale not given: the % may be the effect or the level left; details: time 25 hrs
Summary of the method: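 Human I2.1 cells from ATCC, seeded at low density in growth medium and incubated overnight. Compound added first. After 1 h, stimulated with TNF-α 20 ng mL⁻¹ and incubated a further 24 h. Viability read by CCK-8. Recovery is mean ± SD of at least two assays.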

[2] = test system: Hepa 1-6; experiment: Anti-necroptotic activity in mouse Hepa1-6 cells assessed as inhibition of TNFalpha/BV6/Z-VAD-induced necroptosis by measuring necroptosis recovery at 10 nM measured after 24 hrs by CCK-8 assay relative to control; format: functional; set-up: scale not given: the % may be the effect or the level left
Summary of the method: (§1)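 Murine Hepa1-6 cells from ATCC, seeded at low density and incubated overnight. Z-VAD 10 μM added 1 h ahead. Necroptosis then induced with TNF-α 20 ng mL⁻¹ plus BV6 10 μM, together with compound, for 24 h. Viability read by CCK-8. Recovery is mean ± SD of at least two assays.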

[3] = test system: Hepa 1-6; experiment: Anti-necroptotic activity in mouse Hepa1-6 cells assessed as inhibition of TNFalpha/BV6/Z-VAD-induced necroptosis by measuring necroptosis recovery at 1 uM measured after 24 hrs by CCK-8 assay relative to control; format: functional; set-up: scale not given: the % may be the effect or the level left; summary of the method: as §1
[4] = test system: Hepa 1-6; experiment: Anti-necroptotic activity in mouse Hepa1-6 cells assessed as inhibition of TNFalpha/BV6/Z-VAD-induced necroptosis by measuring necroptosis recovery at 100 nM measured after 24 hrs by CCK-8 assay relative to control; format: functional; set-up: scale not given: the % may be the effect or the level left; summary of the method: as §1
[5] = molecular target: T1, Receptor-interacting serine/threonine-protein kinase 1 (Homo sapiens) (UniProt Q13546); experiment: Inhibition of recombinant human N-terminal GST-tagged RIPK1 (1 to 327 residues) expressed in baculovirus infected Sf9 insect cells at 1 uM using myelin basic protein as substrate by ADP-glo assay relative to control
T1 sequence (whole entry): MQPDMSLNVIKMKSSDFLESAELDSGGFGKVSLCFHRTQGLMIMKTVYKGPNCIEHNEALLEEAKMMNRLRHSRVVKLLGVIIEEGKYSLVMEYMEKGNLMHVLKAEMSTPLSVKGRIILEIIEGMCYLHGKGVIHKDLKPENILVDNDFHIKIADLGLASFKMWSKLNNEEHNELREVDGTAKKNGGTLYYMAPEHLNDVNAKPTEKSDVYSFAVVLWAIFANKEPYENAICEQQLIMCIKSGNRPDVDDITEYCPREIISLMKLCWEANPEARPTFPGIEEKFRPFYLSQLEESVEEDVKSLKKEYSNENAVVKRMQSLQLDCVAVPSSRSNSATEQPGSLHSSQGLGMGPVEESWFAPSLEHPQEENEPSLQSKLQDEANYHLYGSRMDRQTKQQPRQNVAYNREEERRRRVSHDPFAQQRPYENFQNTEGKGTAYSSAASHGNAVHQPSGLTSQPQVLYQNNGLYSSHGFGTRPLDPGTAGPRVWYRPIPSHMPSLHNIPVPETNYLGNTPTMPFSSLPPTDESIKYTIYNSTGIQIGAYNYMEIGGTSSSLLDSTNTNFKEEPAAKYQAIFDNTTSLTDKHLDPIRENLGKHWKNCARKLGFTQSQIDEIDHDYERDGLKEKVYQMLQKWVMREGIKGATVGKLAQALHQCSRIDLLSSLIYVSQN
Summary of the method: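 RIPK1 kinase activity tested at 1 μM. Read-out is luminescence. Inhibition% = (DMSO-control specific signal − inhibitor specific signal)/DMSO-control specific signal × 100.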

[6] = Elimination half-life in Sprague-Dawley rat at 3 mg/kg, po by LC-MS/MS analysis; format: ADME, organism-based; details: in vivo, read-out: beta t1/2 (converted)
Summary of the method: (§2)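 Male Sprague Dawley rats, N = 3. Single oral dose of 3 mg kg⁻¹ in DMSO/0.5% HMPC (5/95, v/v). Blood taken at 0.25, 0.5, 1, 2, 4, 8 and 24 h. Serum drug levels measured by LC-MS/MS. Parameters reported as means.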

[7] = AUClast in Sprague-Dawley rat at 3 mg/kg, po by LC-MS/MS analysis; format: ADME, organism-based; details: in vivo; summary of the method: as §2
[8] = Tmax in Sprague-Dawley rat at 3 mg/kg, po by LC-MS/MS analysis; format: ADME, organism-based; details: in vivo; summary of the method: as §2
[9] = Cmax in Sprague-Dawley rat at 3 mg/kg, po by LC-MS/MS analysis; format: ADME, organism-based; details: in vivo; summary of the method: as §2
[10] = test system: HT-29; experiment: Anti-necroptotic activity in human HT-29 cells assessed as inhibition of TNFalpha/Z-VAD-fmk/AT-406-induced necroptosis preincubated for 30 mins followed by TNFalpha/Z-VAD-fmk/AT-406 addition and measured after 16 to 20 hrs by CCK-8 assay; format: functional, cell-based

`Cc1ccc(OCCCC(C)(C)O)cc1-c1cc(NC(=O)c2nc3n(n2)C(c2ccccc2)CC3)ncc1F` (stereo not given) showed an Activity [1] of 58.1%.
For `Cc1ccc(OCCCC(C)(C)O)cc1-c1ccnc(NC(=O)c2nc3n(n2)[C@@H](c2ccccc2)C[C@H]3F)c1` (relative stereo), the Activity [2] was 100.5%, the Activity [3] was 110% and the Activity [4] was 107.6%. It also gave an Activity [1] of 80.6%.
In the case of `Cc1ccc(OCCC2CCOCC2)cc1-c1ccnc(NC(=O)c2nc3n(n2)C(c2ccccc2)CC3)c1` (stereo not given), the Activity [2] is reported as 3.7%, the Activity [3] is reported as 96.6% and the Activity [4] is reported as 10.7%. The Activity [1] was 91.9%.
`Cc1ccc(OCCCC(C)(C)O)cc1-c1ccnc(NC(=O)c2nc3n(n2)C(c2ccc(F)cc2)CC3)c1` (stereo not given) showed an Activity [1] of 60.1%.
In the case of `Cc1ccc(OCCCC(C)(C)O)cc1-c1cc(NC(=O)c2nc3n(n2)C(c2ccccc2)CC3)ncc1Cl` (stereo not given), the Activity [1] is reported as 56.2%.
With `COc1ccc(C)c(-c2ccnc(NC(=O)c3nc4n(n3)C(c3ccccc3)CC4)c2)c1` (stereo not given) the Activity [1] was 73.7%.
Work on `Cc1ccc(OCCCC(C)(C)O)cc1-c1cc(NC(=O)c2nc3n(n2)C(c2ccccc2)CC3)ncc1C` (stereo not given) yielded an Activity [1] of 72.7%.
Work on `CC(C)(O)CCCOc1ccc(Cl)c(-c2ccnc(NC(=O)c3nc4n(n3)C(c3ccccc3)CC4)c2)c1` (stereo not given) yielded an Activity [3] of 2.9% and an Activity [1] of 80.6%.
For `Cc1ccc(OCCN2CCOCC2)cc1-c1ccnc(NC(=O)c2nc3n(n2)[C@@H](c2ccccc2)C[C@H]3F)c1`, the inhibition [5] was < 0%.
In the case of `Cc1ccc(OCCCC(C)(C)O)cc1-c1ccnc(NC(=O)c2nc3n(n2)C(C2CCCC2)CC3)c1` (stereo not given), the Activity [1] is reported as 73.2%.
For `Cc1ccc(OCCCC(C)(C)O)cc1-c1ccnc(NC(=O)c2nc3n(n2)C(c2cccc(F)c2)CC3)c1` (stereo not given), the Activity [1] was 58.1%.
For `Cc1ccc(OCCCC(C)(C)O)cc1-c1ccnc(NC(=O)c2nc3n(n2)C(c2ccccc2F)CC3)c1` (stereo not given), the Activity [1] was 62.7%.
`Cc1ccc(OCC(C)(C)O)cc1-c1ccnc(NC(=O)c2nc3n(n2)C(c2ccccc2)CC3)c1` (stereo not given) showed an Activity [2] of 3.8%, an Activity [3] of 94.1% and an Activity [4] of 10.9%. It also gave an Activity [1] of 98.2%.
Work on `Cc1ccc(OCCN2CCOCC2)cc1-c1ccnc(NC(=O)c2nc3n(n2)[C@H](c2ccccc2)C[C@@H]3F)c1` yielded an inhibition [5] of 79.1%, a half-life [6] of 1.91 h and an Activity [2] of 102.4%. It also gave an AUC(0-t) [7] of 15.2 ng·h/mL, a Tmax [8] of 0.67 h and an Activity [1] of 97.9%. For the same compound, the Cmax [9] was 8.9 ng/mL.
In the case of `Cc1ccc(OCCCC(C)(C)O)cc1-c1ccnc(NC(=O)c2nc(Cc3ccccc3)n[nH]2)c1`, the Activity [3] is reported as <0%, the IC50 [10] is reported as < 100 nM and the Activity [1] is reported as 90%.
In the case of `Cc1ccc(OCCCC(C)(C)O)cc1-c1cnnc(NC(=O)c2nc3n(n2)C(c2ccccc2)CC3)c1` (stereo not given), the Activity [1] is reported as 53.6%.
`CC(C)(O)CCCOc1cccc(-c2ccnc(NC(=O)c3nc4n(n3)C(c3ccccc3)CC4)c2)c1` (stereo not given) showed an Activity [3] of 2.2% and an Activity [1] of 86.1%.
`Cc1ccc(OCCCC(C)(C)O)cc1-c1ccnc(NC(=O)c2nc3n(n2)[C@H](c2ccccc2)C[C@H]3F)c1` (relative stereo) gave an Activity [2] of 6.3%, an Activity [3] of 104.2% and an Activity [4] of 41.3%. For the same compound, the Activity [1] was 98.9%.
In the case of `Cc1ccc(OCCC2CCOCC2)cc1-c1ccnc(NC(=O)c2nc3n(n2)[C@H](c2ccccc2)C[C@@H]3F)c1`, the inhibition [5] is reported as 78.8%, the Activity [2] is reported as 111.4% and the Activity [1] is reported as 70.5%.
In the case of `Cc1ccc(OCCCC(C)(C)O)cc1-c1ccnc(NC(=O)c2nc3n(n2)C(c2ccccc2)CC3)c1` (stereo not given), the Activity [2] is reported as 5.5%, the Activity [3] is reported as 86.6% and the Activity [4] is reported as 26.1%. It also gave an Activity [1] of 81.2%.
For `Cc1ccc(OCCC2CCOCC2)cc1-c1ccnc(NC(=O)c2nc3n(n2)[C@@H](c2ccccc2)C[C@H]3F)c1`, the inhibition [5] was < 0%.
`Cc1ccc(OCCCC#N)cc1-c1ccnc(NC(=O)c2nc3n(n2)C(c2ccccc2)CC3)c1` (stereo not given) showed an Activity [1] of 35.8%.
For `Cc1ccc(OCCCC(C)(C)O)cc1-c1ccnc(NC(=O)c2nc3n(n2)C(C2CCCCC2)CC3)c1` (stereo not given), the Activity [1] was 61.2%.
